The results in this text go back to ChEMBL document CHEMBL3352466 (J Med Chem, 2014).

Calls of active or inactive are those of the source. The calls are words filed in the database; no cut-off is given here.

Series [1] relates to Mus musculus. The series is described as follows: Toxicity in human HCT116 cells xenografted nu/nu mouse assessed as body weight changes at 10 mg/kg, iv qd for 7 days and then intraperitoneally once every day to the end. It is filed as organism-based, HCT-116. On the set-up: dose 10 mg/kg, route intravenous. The note with it: in vivo, 168 h. In outline: (§1)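 HCT116 xenografts were grown to about 200 mm3, then mice were randomized into groups (n = 8). Dosing was i.v. for 7 days, then i.p. once daily to the end. Vehicle was saline with 5% DMSO and 5% cremophor. Tumor growth and body weight were measured three times per week, and groups were compared by Student's t-test.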

Series [2] relates to Mus musculus. The series is described as follows: Toxicity in human HCT116 cells xenografted nu/nu mouse assessed as anaphylactic reactions at 5 mg/kg, iv qd for 7 days and then intraperitoneally once every day to the end. The settings on record: in vivo, 168 h. Details: dose 5 mg/kg, route intravenous. Format: organism-based, HCT-116. In outline: as §1
On the technique in general: Xenograft models place foreign cells or tissue in a host animal.

In series [3] the test system is Mus musculus. Nature of the series: Toxicity in BALB/c mouse assessed as anaphylactic responses at 30 to 300 mg/kg, ip administered as single dose measured after 15 days. Format: organism-based. Details: dose 30-300 mg/kg, route intraperitoneal. The note with it: in vivo, 360 h. In outline:
(§2)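 Male BALB/c mice, 8 weeks old, randomized into six groups (n = 10): single i.p. dose of 0 (vehicle), 30, 100, 200 or 300 mg/kg on day zero, or untreated normal control. Monitored for anaphylactic/allergic responses and body weight; at end, liver, lung, kidney and spleen formalin-fixed, paraffin-embedded, H&E-stained and graded histopathologically for lesions.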

Series [4] deals with Mus musculus. The series is described as follows: Toxicity in BALB/c mouse assessed as allergic reactions at 30 to 300 mg/kg, ip administered as single dose measured after 15 days. Format: organism-based. Details: dose 30-300 mg/kg, route intraperitoneal. The settings on record: in vivo, 360 h. An outline of the steps: as §2
Series [5] has as its system Mus musculus. Nature of the series: Toxicity in BALB/c mouse assessed as body weight loss at 30 to 300 mg/kg, ip administered as single dose measured after 15 days. Format: organism-based. The note with it: in vivo, 360 h. Details: dose 30-300 mg/kg, route intraperitoneal. An outline of the steps:
as §2

The test system of series [6] is Mus musculus. The series is described as follows: Toxicity in BALB/c mouse assessed as kidney inflammatory cell infiltration at 30 to 300 mg/kg, ip administered as single dose measured after 15 days by histopathological analysis. It is filed as organism-based. Details: dose 30-300 mg/kg, route intraperitoneal. The note with it: in vivo, 360 h. In outline:
as §2

The test system of series [7] is Mus musculus. Nature of the series: Toxicity in BALB/c mouse assessed as kidney chronic progressive nephropathy at 30 to 300 mg/kg, ip administered as single dose measured after 15 days by histopathological analysis. It is filed as organism-based. The settings on record: in vivo, 360 h. On the set-up: dose 30-300 mg/kg, route intraperitoneal. An outline of the steps: as §2

Series [8] concerns Mus musculus. Nature of the series: Toxicity in BALB/c mouse assessed as lung adenoma at 30 to 300 mg/kg, ip administered as single dose measured after 15 days by histopathological analysis. It is filed as organism-based. On the set-up: dose 30-300 mg/kg, route intraperitoneal. The note with it: in vivo, 360 h. An outline of the steps: as §2
Series [9] concerns A549. Nature of the series: Induction of apoptosis in human A549 cells assessed as cell membrane blebbing at 100 nM after 24 to 48 hrs by phase contrast microscopy. It is filed as functional, cell-based. In outline:
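A-549 cells incubated without or with 100 nM for 24 or 48 h; morphology observed under phase-contrast microscope and photographed.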

Series [10] relates to A549. The series is described as follows: Induction of apoptosis in human A549 cells assessed as late apoptosis cells level at 100 nM after 48 hrs by Annexin V-FITC/propidium iodide double staining based FACS method (reference value: 1.4%). Format: functional.
Series [11] has as its system A549. The series is described as follows: Induction of apoptosis in human A549 cells assessed as caspase-3 activation at 100 nM after 12 to 48 hrs by Western blot method. Format: functional, cell-based. An outline of the steps: (§3)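 A-549 cells treated with 100 nM for indicated times, then harvested and lysed; caspase cleavage determined by Western blot.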
Background: Immunoblotting shows a protein as a band on a membrane.

Series [12] concerns A549. Nature of the series: Induction of apoptosis in human A549 cells assessed as caspase-9 activation at 100 nM after 12 to 48 hrs by Western blot method. It is filed as functional, cell-based. An outline of the steps:
as §3

In series [13] the test system is A549. The series is described as follows: Induction of cell cycle arrest in human A549 cells assessed as accumulation at S phase at 30 to 300 nM after 24 hrs by propidium iodide staining based flow cytometry. Format: functional. An outline of the steps: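 A-549 cells treated with 0, 30, 100 or 300 nM for 24 h, fixed in ice-cold 70% EtOH, stained with propidium iodide; phase populations calculated from ploidy by flow cytometry.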
On the technique in general: In flow cytometry, cells or beads pass a laser one at a time.

The target of series [14] is T1, DNA topoisomerase 1 (Homo sapiens) (UniProt P11387).
T1 sequence (whole entry): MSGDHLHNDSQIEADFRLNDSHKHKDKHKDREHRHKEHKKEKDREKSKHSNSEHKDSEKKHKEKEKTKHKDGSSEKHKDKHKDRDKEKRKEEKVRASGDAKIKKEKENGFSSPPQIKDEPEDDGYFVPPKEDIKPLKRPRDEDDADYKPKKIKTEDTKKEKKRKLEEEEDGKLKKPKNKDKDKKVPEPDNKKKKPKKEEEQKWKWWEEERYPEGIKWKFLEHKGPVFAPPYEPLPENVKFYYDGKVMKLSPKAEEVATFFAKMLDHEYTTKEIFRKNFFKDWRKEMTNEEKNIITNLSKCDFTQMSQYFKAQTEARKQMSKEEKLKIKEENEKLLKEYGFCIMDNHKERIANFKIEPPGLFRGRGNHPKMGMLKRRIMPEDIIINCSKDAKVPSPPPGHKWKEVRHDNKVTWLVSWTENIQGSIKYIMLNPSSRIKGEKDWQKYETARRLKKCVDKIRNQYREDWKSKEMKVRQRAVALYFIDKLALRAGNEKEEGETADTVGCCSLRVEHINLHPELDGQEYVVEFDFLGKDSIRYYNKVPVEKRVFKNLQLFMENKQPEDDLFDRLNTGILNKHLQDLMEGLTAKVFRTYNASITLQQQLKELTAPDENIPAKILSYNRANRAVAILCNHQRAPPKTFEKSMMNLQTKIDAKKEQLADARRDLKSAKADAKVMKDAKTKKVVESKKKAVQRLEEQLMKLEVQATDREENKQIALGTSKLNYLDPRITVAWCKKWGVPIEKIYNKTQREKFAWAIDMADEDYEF
Nature of the series: Inhibition of topoisomerase 1 in human A549 cells assessed as reduction in relaxation of supercoiled DNA substrate at 30 to 100 nM incubated for 30 mins by ethidium bromide staining based gel electrophoresis. It is filed as cell-based. In outline: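 A-549 cells treated with vehicle or 30, 100 nM for 1 h, then harvested for Topo I activity assay.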

The target in series [15] is DNA topoisomerase 2-alpha (Homo sapiens) (UniProt P11388). Nature of the series: Inhibition of topoisomerase 2 in human A549 cells assessed as reduction in decatenation of kinetoplast DNA at 100 nM incubated for 60 mins by ethidium bromide staining based gel electrophoresis. It is filed as cell-based. An outline of the steps: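 Intact A-549 cells were exposed for 1 h at 100 nM, harvested, and their extracts run in a Topo II activity assay. Etoposide at 30 μM was the Topo II reference inhibitor.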

Series [16] has as its target Serine-protein kinase ATM (Homo sapiens) (UniProt Q13315). Nature of the series: Induction of ATM activation in human A549 cells assessed as Chk2 phosphorylation at 100 nM after 0.5 to 4 hrs by Western blot method. Format: cell-based. An outline of the steps:
(§4)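 A-549 cells exposed to 100 nM for the indicated times; whole-cell extracts immunoblotted with phospho-specific antibodies (p-ATM, p-ATR, p-Chk1, p-Chk2, p-H2AX, p-p53), with pan antibody to each protein and β-actin as loading controls.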

Series [17] concerns A549. Nature of the series: Increase in p53 protein expression in human A549 cells at 100 nM after 0.5 to 4 hrs by Western blot method. Format: functional, cell-based. In outline: as §4
Series [18] deals with A549. Nature of the series: Activation of p53 pathways in human A549 cells assessed as increase in PUMA protein expression at 100 nM after 2 to 24 hrs by Western blot method. Format: functional, cell-based. In outline:
(§5)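 Whole-cell lysates from A-549 cells given 100 nM or vehicle for the indicated hours; apoptosis-related proteins detected by Western blotting.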

Series [19] deals with A549. The series is described as follows: Increase in FADD protein expression in human A549 cells at 100 nM by Western blot method. It is filed as functional, cell-based. In outline:
as §5

Sequence of DNA topoisomerase 2-alpha (Homo sapiens) (P11388 whole entry): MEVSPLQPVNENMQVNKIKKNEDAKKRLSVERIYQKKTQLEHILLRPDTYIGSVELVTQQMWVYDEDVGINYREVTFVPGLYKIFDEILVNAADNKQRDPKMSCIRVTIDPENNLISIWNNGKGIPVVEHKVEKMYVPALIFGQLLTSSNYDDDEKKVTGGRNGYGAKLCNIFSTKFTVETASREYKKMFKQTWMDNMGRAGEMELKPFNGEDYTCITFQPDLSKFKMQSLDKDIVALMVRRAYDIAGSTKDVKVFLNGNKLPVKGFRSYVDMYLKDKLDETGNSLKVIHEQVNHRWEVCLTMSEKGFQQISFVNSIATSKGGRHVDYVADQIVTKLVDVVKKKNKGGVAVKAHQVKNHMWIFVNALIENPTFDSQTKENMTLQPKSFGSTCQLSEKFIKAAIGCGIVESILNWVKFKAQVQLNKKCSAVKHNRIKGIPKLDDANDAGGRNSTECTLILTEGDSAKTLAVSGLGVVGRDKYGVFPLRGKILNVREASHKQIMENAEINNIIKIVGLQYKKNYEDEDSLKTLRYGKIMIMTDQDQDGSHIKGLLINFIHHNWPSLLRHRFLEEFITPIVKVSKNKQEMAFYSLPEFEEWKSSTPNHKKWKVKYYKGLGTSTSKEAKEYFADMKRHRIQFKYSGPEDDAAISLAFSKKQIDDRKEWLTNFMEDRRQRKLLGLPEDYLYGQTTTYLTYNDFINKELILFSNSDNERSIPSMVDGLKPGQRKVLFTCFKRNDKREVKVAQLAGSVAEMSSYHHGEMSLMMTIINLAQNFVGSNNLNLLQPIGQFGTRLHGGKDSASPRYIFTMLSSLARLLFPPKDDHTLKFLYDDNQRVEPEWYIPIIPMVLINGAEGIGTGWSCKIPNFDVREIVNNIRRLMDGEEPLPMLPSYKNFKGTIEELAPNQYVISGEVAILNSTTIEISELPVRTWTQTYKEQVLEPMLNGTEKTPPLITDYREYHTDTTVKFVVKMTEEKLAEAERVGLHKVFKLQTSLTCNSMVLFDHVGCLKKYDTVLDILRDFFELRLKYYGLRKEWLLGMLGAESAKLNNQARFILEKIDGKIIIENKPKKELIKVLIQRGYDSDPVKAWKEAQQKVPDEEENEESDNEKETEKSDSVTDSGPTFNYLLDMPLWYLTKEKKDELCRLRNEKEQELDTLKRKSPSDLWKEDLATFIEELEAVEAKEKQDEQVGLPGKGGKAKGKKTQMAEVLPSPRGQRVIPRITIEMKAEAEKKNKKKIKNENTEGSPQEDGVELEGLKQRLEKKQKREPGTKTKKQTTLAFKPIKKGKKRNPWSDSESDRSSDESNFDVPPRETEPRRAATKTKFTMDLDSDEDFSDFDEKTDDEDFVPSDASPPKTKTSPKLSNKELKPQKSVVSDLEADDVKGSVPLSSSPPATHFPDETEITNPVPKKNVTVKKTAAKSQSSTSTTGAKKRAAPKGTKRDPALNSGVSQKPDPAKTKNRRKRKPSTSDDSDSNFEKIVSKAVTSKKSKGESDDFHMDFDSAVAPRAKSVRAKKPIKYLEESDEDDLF
Sequence of Serine-protein kinase ATM (Homo sapiens) (Q13315 whole entry): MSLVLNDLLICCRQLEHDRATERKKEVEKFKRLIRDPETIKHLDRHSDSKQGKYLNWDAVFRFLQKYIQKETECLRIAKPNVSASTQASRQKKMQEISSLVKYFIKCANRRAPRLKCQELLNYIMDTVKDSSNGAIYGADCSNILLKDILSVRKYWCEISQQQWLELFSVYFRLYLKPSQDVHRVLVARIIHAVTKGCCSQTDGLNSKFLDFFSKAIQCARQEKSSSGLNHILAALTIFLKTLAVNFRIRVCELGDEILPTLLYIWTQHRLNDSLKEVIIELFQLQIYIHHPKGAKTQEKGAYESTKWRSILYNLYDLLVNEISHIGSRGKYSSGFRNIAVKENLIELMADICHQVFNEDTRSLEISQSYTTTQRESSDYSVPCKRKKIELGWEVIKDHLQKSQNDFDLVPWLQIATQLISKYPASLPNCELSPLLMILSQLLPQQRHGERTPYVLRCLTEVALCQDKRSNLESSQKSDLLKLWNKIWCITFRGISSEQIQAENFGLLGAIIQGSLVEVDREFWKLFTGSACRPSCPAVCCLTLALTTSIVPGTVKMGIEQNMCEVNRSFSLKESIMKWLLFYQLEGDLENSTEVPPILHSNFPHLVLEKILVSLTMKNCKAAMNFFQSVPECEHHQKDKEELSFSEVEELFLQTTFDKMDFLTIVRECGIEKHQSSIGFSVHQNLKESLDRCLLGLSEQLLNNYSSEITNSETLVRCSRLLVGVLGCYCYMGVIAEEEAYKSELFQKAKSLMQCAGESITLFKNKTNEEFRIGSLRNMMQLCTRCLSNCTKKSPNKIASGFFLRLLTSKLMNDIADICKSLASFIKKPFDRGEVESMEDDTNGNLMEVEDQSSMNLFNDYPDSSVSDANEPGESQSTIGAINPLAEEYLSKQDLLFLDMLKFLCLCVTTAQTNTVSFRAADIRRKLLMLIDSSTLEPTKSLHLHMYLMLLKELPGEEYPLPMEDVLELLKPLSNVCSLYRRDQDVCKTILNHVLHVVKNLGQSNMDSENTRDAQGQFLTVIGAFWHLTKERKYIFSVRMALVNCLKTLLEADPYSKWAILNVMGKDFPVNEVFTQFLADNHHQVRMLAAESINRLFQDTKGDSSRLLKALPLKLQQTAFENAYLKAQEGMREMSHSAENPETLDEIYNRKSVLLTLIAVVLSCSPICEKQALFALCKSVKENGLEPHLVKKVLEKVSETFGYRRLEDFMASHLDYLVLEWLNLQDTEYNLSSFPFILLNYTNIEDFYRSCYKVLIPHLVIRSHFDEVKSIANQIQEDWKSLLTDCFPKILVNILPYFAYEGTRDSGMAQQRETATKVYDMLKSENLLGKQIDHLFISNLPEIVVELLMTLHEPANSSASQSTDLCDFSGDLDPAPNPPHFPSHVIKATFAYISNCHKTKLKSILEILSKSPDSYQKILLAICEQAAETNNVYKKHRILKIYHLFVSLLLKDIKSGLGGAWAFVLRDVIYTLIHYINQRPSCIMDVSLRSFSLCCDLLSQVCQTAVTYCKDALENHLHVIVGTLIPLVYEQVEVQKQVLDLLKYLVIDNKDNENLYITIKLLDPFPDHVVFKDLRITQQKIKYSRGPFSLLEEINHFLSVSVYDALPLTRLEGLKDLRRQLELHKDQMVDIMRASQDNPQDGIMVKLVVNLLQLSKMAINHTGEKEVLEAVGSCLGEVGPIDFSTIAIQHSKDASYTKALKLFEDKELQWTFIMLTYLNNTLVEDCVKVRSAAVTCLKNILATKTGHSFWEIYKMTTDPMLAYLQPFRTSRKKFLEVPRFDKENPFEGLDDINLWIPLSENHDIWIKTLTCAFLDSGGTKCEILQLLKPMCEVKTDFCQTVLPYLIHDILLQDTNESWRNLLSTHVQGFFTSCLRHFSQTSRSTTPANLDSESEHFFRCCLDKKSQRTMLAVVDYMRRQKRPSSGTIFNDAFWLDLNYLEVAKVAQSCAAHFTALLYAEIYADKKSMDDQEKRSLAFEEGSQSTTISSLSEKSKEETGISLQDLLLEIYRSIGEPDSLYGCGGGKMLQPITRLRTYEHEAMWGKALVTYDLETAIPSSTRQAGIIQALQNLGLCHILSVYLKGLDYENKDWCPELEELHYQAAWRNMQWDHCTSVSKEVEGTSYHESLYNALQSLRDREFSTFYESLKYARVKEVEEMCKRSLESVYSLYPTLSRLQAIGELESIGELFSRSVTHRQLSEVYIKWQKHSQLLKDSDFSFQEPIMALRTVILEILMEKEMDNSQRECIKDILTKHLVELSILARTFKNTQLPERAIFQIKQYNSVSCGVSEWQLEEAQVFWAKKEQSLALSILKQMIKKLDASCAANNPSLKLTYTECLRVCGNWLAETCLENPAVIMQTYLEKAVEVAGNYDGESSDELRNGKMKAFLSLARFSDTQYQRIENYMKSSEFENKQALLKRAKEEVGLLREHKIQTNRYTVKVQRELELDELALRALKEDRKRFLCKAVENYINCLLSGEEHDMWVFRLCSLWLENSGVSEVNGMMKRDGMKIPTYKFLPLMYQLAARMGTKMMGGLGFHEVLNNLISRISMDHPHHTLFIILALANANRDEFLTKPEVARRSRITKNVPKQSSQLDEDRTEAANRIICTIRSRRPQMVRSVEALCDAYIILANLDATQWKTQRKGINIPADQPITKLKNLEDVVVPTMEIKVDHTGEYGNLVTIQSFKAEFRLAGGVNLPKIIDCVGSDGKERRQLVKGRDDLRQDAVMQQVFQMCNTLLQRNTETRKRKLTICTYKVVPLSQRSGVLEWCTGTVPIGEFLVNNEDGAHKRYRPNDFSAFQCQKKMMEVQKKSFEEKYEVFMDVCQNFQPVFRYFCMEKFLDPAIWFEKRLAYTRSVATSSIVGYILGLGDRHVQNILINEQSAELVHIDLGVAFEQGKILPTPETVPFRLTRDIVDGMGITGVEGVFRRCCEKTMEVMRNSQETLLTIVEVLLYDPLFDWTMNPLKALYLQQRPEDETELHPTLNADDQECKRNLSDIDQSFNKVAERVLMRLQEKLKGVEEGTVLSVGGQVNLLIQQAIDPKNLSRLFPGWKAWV

As to `CC[C@@]1(OC(=O)CN/C(Cc2ccc(OC)cc2)=N/S(=O)(=O)c2ccc(C)cc2)C(=O)OCc2c1cc1n(c2=O)Cc2cc3ccccc3nc2-1`, the Activity entry in the series with Mus musculus [1], in the series with Mus musculus [2], in the series on Mus musculus [3], with Mus musculus [4], with Mus musculus [5] and in the series on Mus musculus [6] was “Non-toxic” in each case. Moreover, the results for the Activity result with Mus musculus [7], with Mus musculus [8] and in the series with A549 [10] were “Non-toxic”, “Non-toxic” and 32.5%, respectively. Moreover, the outcome (with A549 [9]; in the series with A549 [11]; in the series on A549 [12]; in the series on A549 [13]; in [16]; in the series with A549 [17]) was Active. Also, the result in the series with A549 [18] and in the series with A549 [19] was Active. In addition, in [14], the inhibition entry is “Active”. In addition, the inhibition result in [15] is “inactive”.
